Published values from different studies.
Lines come from different studies, so protocols differ.
Target: Calcium/calmodulin-dependent protein kinase type II subunit alpha (CAMK2A, Homo sapiens, UniProt Q9UQM7)

| SMILES | observed | mode | method | tested at | quantity | value |
| --- | --- | --- | --- | --- | --- | --- |
| COc1ccc2oc(-c3ccc4nc(N)oc4c3)c/c(=N\c3ccccc3NC(=O)CCN)c2c1 | binding |  |  | 1 µM | remaining binding | 93% |
| CCCCCCCCCCCO | enzyme activity | inhibitor |  | 10 µM | inhibition | -20% |
| C1=C/COCc2cc(ccc2OCCN2CCCC2)Nc2nccc(n2)-c2cccc(c2)COC/1 | binding |  |  | 0.1 µM | remaining binding | 91% |
| CC(C)S(=O)(=O)c1ccc2nccc(Nc3ccc4sc(C5CCCC5)nc4c3)c2c1 | enzyme activity | inhibitor |  | 1 µM | activity vs control | 104% |
| CCCCCCCCCCCCCCCCCCCCCCO | enzyme activity | inhibitor |  | 10 µM | inhibition | -5% |
| COc1ccc2[nH]c3c4[nH]c5ccc(OC)cc5c4c4c(c3c2c1)C(=O)NC4=O | binding |  |  | 1 µM | remaining binding | 70% |
| C=CC(=O)N1CCC([C@@H]2CCNc3c(C(N)=O)c(-c4ccc(Oc5ccccc5)cc4)nn32)CC1 | enzyme activity | inhibitor |  | 1 µM | inhibition | 0% |
| C[C@H]1CC[C@H](n2c3cnccc3c3cnc(Nc4ccc5c(n4)CCN(C(=O)CO)C5)nc32)CC1 | cell-free assay |  |  | 1 µM | remaining signal | 33% |
| CCCCC(=O)Nc1ccc(-c2ccc3ncn(CCC)c(=O)c3c2)cn1 | binding |  | competition with immobilised ligand | 0.5 µM | remaining binding | 100% |
| CO[C@@H]1[C@H](N(C)C(=O)c2ccccc2)C[C@H]2O[C@]1(C)n1c3ccccc3c3c4c(c5c6ccccc6n2c5c31)C(=O)NC4 | enzyme activity | inhibitor |  | 1 µM | inhibition | 94% |
